Assay [1] has as its system Escherichia coli. Put plainly: Inhibition of Escherichia coli SoxS binding to DNA at 50 ug/mL.
Assay [2] in a line: Inhibition of Escherichia coli SoxS binding to DNA.
The subject of a further assay is Staphylococcus aureus. Kind of assay: Antimicrobial activity against antibiotic-susceptible Staphylococcus aureus RN450. Format: functional.
The test system of assay [3] is Escherichia coli. Kind of assay: Antimicrobial activity against antibiotic-susceptible Escherichia coli ML308-225. Format: functional.
Assay [4] relates to Escherichia coli. Put plainly: Reduction of colony formation in urinary tract infection mouse model assessed per gram of kidney at 10 mg/kg, ip. To be noted: route intraperitoneal. Format: functional.
In assay [5] the test system is Escherichia coli. Put plainly: Inhibition of Escherichia coli SoxS binding to DNA at 25 ug/mL.
Assay [6] deals with Escherichia coli. Kind of assay: Inhibition of Escherichia coli Rob binding to DNA. Format: functional, organism-based.
For assay [7], the target named is T1, HTH-type transcriptional regulator ExsA (Pseudomonas aeruginosa (strain ATCC 15692 / PAO1 / 1C / PRS 101 / LMG12228), UniProt P26993).
T1 sequence (P26993 whole entry): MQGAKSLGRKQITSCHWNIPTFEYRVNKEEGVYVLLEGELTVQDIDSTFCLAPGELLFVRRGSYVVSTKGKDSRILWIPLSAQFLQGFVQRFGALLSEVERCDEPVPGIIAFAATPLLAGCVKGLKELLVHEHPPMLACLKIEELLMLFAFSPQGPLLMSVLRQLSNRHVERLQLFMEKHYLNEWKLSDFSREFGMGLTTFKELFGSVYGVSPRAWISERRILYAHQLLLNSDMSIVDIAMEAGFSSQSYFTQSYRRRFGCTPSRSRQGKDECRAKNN
Kind of assay: Inhibition of Pseudomonas aeruginosa ExsA binding to DNA.

Assay [8] is described as follows: Inhibition of Salmonella Typhimurium Rma binding to DNA. Set-up: species or system Salmonella enterica subsp. enterica serovar Typhimurium.
Assay [9] is described as follows: Inhibition of Escherichia coli MarA binding to DNA. An outline of the steps:
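Binding of the 6-His-tagged Mar protein (20 nM) to biotinylated double-stranded target DNA (2 nM) was measured with test compound on streptavidin-coated wells. After washing, retained protein was read by luminescence, and inhibition appeared as signal loss. Selected compounds were also incubated with DNA and run on agarose gels to check whether they altered DNA structure.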

A short description of assay [10]: Inhibition of Proteus mirabilis PqrA binding to DNA.

As usually defined, the inhibition is how much of the control response was suppressed. Read a high inhibition as a response far below the control. The IC50 is the concentration that gives 50% inhibition. Higher therefore signals weaker potency in that assay. As usually defined, the MIC is the lowest concentration found to suppress growth. A high value points to a less susceptible organism.

Compound `CN(C)c1ccc(-c2nc3ccc([N+](=O)[O-])cc3n2O)cc1` had an inhibition in the assay on Escherichia coli [1] of 75%. Still for that read-out and setting: with `Nc1ccc(-c2nc3ccc([N+](=O)[O-])cc3n2O)cc1` the figure was 80%; with `Nc1cccc(-c2nc3ccc([N+](=O)[O-])cc3n2O)c1`, 60%. Still for that read-out and setting: next, `CC(=O)Nc1ccccc1-c1nc2ccc([N+](=O)[O-])cc2n1O`: 31%. Take `O=[N+]([O-])c1ccc2nc(-c3ccc(Oc4ccccc4)cc3)n(O)c2c1`: the inhibition in the assay on Escherichia coli [1] amounted to 14%. For `On1c(-c2ccccc2)nc2ccc(C(F)(F)F)cc21`, the inhibition in the assay on Escherichia coli [1] was found to be 26%.

In the case of `COc1ccc2nc(-c3ccccc3)n(O)c2c1`, in the assay with Escherichia coli [1], the inhibition was determined as 0%.

In the assay on Escherichia coli [1], `O=C(O)CCOn1c(-c2ccccc2)nc2ccc([N+](=O)[O-])cc21` returned an inhibition of 0%. On to `N#Cc1ccc2nc(-c3ccccc3)n(O)c2c1`, for which the inhibition with Escherichia coli [1] is 30%. On the same count and under the same terms, with `NCCOn1c(-c2ccccc2)nc2ccc([N+](=O)[O-])cc21` the figure was 0%; with `CN(C)c1ccc2nc(-c3ccccc3)n(O)c2c1`, 28%.

Compound `COc1ccc(C(=O)Nc2ccc(-c3nc4ccc([N+](=O)[O-])cc4n3O)cc2)cc1` came in with an IC50 in assay [2] of 2.5 µM. Besides, the MIC in the assay with Staphylococcus aureus and with Escherichia coli [3] was over 64 µg/mL each time. The compound further showed a CFU in the assay on Escherichia coli [4] of 1. `CS(=O)(=O)c1ccc2nc(-c3ccccc3)n(O)c2c1` showed an inhibition with Escherichia coli [1] of 35%. Turning to `Cc1ccc(C(=O)Nc2ccc(-c3nc4ccc([N+](=O)[O-])cc4n3O)cc2)cc1`, the IC50 in [2] was 10 µM. The MIC against Staphylococcus aureus and against Escherichia coli [3] was over 64 µg/mL in each case. Consider `O=C(Nc1ccc(-c2nc3ccc([N+](=O)[O-])cc3n2O)cc1)c1cccc(Cl)c1`, for which the IC50 in assay [2] stood at 3.4 µM. Further, the MIC against Staphylococcus aureus and in the assay on Escherichia coli [3] was over 64 µg/mL each time. In the assay on Escherichia coli [1], `O=[N+]([O-])c1ccc2nc(-c3ccccc3)n(OCCO)c2c1` displayed an inhibition of 0%. The same measure, in the same setting: with `Nc1ccccc1-c1nc2ccc([N+](=O)[O-])cc2n1O` the figure was 2%; with `CC(=O)Nc1cccc(-c2nc3ccc([N+](=O)[O-])cc3n2O)c1`, 32%. On to `N#CCOn1c(-c2ccccc2)nc2ccc([N+](=O)[O-])cc21`, for which the inhibition in the assay with Escherichia coli [1] came out at 12%. Still for that read-out and setting: with `O=[N+]([O-])c1ccc2nc(-c3ccc(Br)cc3)n(O)c2c1` the figure was 26%; with `O=[N+]([O-])c1ccc2nc(-c3ccc(O)cc3)n(O)c2c1`, 35%.

`On1c(-c2ccccc2)nc2ccccc21` had an inhibition with Escherichia coli [1] of 0%. On the same count and under the same terms, with `CC(=O)c1ccc2nc(-c3ccccc3)n(O)c2c1` the figure was 37%.

Turning to `CC(=O)Nc1ccc(-c2nc3ccc([N+](=O)[O-])cc3n2O)cc1`, the values for the inhibition in the assay on Escherichia coli [1] and in the assay with Escherichia coli [5] were 100% and 58%, respectively. As to `O=C(O)c1ccc2nc(-c3ccccc3)n(O)c2c1`, the inhibition with Escherichia coli [1] was 12%. The same measure, in the same setting: with `CCCOn1c(-c2ccccc2)nc2ccc([N+](=O)[O-])cc21` the figure was 0%; with `CC(C)(C)c1ccc2nc(-c3ccccc3)n(O)c2c1`, 0%; with `On1c(-c2ccccc2)nc2ccc(F)cc21`, 26%. The same measure, in the same setting: next, `CCOC(=O)COn1c(-c2ccccc2)nc2ccc([N+](=O)[O-])cc21`: 0%; `O=C(NCc1ccc(-c2nc3ccc([N+](=O)[O-])cc3n2O)cc1)c1ccccc1`: 44%. Consider `O=C(Nc1ccc(-c2nc3ccc([N+](=O)[O-])cc3n2O)cc1)c1ccccc1`, for which the inhibition in the assay with Escherichia coli [1] and in the assay with Escherichia coli [5] was 100% each time. This compound also showed an IC50 in [2] of 17 µM. In addition, the MIC in the assay with Staphylococcus aureus and against Escherichia coli [3] was over 64 µg/mL each time. In the assay with Escherichia coli [1], `COn1c(-c2ccccc2)nc2ccc([N+](=O)[O-])cc21` yielded an inhibition of 17%.

`NC(=O)c1ccc2nc(-c3ccccc3)n(O)c2c1` came in with an inhibition with Escherichia coli [1] of 14%. On the same count and under the same terms, with `O=C(O)COn1c(-c2ccccc2)nc2ccc([N+](=O)[O-])cc21` the figure was 14%. On to `O=C(Nc1ccc(-c2nc3ccc([N+](=O)[O-])cc3n2O)cc1)c1ccc(F)cc1`, for which the IC50 came out at 2.8 µM in assay [2], 4.7 µM in the assay with Escherichia coli [6], 4 µM in [7] and 4.9 µM in assay [8]. Besides, the MIC in the assay on Staphylococcus aureus and in the assay on Escherichia coli [3] was over 64 µg/mL throughout. With `CN(C)c1ccc(C(=O)Nc2ccc(-c3nc4ccc([N+](=O)[O-])cc4n3O)cc2)cc1`, the IC50 in assay [2] came to 0.82 µM; in assay [9], 1.2 µM; in the assay with Escherichia coli [6] it was 1.3 µM; in assay [7], 1.9 µM; in assay [8] it was 1.8 µM; in assay [10] it was 1.4 µM. Further, the MIC in the assay on Staphylococcus aureus and against Escherichia coli [3] was over 64 µg/mL in each case. Besides, in the assay with Escherichia coli [4], the CFU is reported as 0.5.

Consider `COc1ccc(-c2nc3ccc([N+](=O)[O-])cc3n2O)cc1`, for which, in the assay on Escherichia coli [1], the inhibition was 12%. In the assay with Escherichia coli [1], `O=[N+]([O-])c1ccc2nc(-c3ccccc3)n(O)c2c1` returned an inhibition of 38%.

In turn, `C/C(=N/O)c1ccc2nc(-c3ccccc3)n(O)c2c1` showed an inhibition with Escherichia coli [1] of 38%. The same measure, in the same setting: with `CN(C)c1cccc(-c2nc3ccc([N+](=O)[O-])cc3n2O)c1` the figure was 30%.
